Assay results reported in ChEMBL document CHEMBL1122240, “Inhibition by carboxamides and sulfoxides of liver alcohol dehydrogenase and ethanol metabolism” (J Med Chem, 1983).

Legend:
Alcohol dehydrogenase = Alcohol dehydrogenase (Equus caballus, UniProt P00327+P00328); experiment: In vitro inhibition against horse liver alcohol dehydrogenase
[1] = In vivo inhibition of ethanol metabolism following 1 mMol/Kg i.p.; conditions: ip
[2] = biological target: T1, Alcohol dehydrogenase (Equus caballus) (UniProt P00327+P00328); experiment: Intercept inhibition constant was determined against horse liver alcohol dehydrogenase in presence of acetaldehyde
How it was run: (§1)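 Purified horse liver enzyme, reverse reaction. Freshly distilled acetaldehyde was varied (1–5 mM; 0.4–2.0 mM in some runs) with 0.1 mM NADH and at least three inhibitor levels. Initial velocities were read as A340 change, 32 points per experiment, and inhibition constants were obtained from double-reciprocal fits.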

[3] = biological target: T1, Alcohol dehydrogenase (Equus caballus); experiment: Intercept inhibition constant was determined against horse liver alcohol dehydrogenase in presence of ethanol
How it was run: (§2)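 Purified horse liver enzyme with ethanol varied as substrate and NAD+ as coenzyme. At least three inhibitor concentrations were tested (e.g. 0–0.2 mM). Initial velocities were followed at 340 nm, 32 points in one experiment. Intercept and slope constants were derived from double-reciprocal plots fitted to uncompetitive or noncompetitive equations.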

[4] = biological target: T1, Alcohol dehydrogenase (Equus caballus); experiment: Slope inhibition constant was determined against horse liver alcohol dehydrogenase in presence of acetaldehyde; how it was run: as §1
[5] = Michaelis-Menten's constant was determined in vivo against rat liver alcohol dehydrogenase in presence of ethanol; format: organism-based
How it was run: (§3)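 Fed male Sprague-Dawley rats (175–280 g) received inhibitor ip (0.1 M sulfoxide or ≤0.46 M amide in saline) at 0–1.0 mmol/kg. Ten minutes later ethanol (3.26 M) was given ip at 7.69, 10.9 or 19.6 mmol/kg. Tail blood was sampled over time and ethanol measured by GC against a tert-butyl alcohol internal standard. Rate was derived by Widmark's method.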

[6] = Intercept inhibition constant was determined in vitro against purified rat liver alcohol dehydrogenase in presence of ethanol
How it was run: (§4)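 Rat liver enzyme partially purified by (NH4)2SO4 fractionation, DEAE-cellulose and Sephadex G-100. Assays ran in 83 mM potassium phosphate pH 7.3 with 40 mM KCl (μ 0.25) at 37.8 °C, with 0.5 mM NAD+, ethanol at 0.4–2 mM and inhibitor at 0–0.6 mM. Initial rates were read at 340 nm, 32 points per experiment.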

[7] = Intercept inhibition constant was determined in vivo against rat liver alcohol dehydrogenase in presence of ethanol; format: organism-based; how it was run: as §3
[8] = biological target: T1, Alcohol dehydrogenase (Equus caballus); experiment: Slope inhibition constant was determined against horse liver alcohol dehydrogenase in presence of ethanol; how it was run: as §2
[9] = Michaelis-Menten's constant was determined in vitro against purified rat liver alcohol dehydrogenase in presence of ethanol; how it was run: as §4
[10] = Slope inhibition constant was determined against purified rat liver alcohol dehydrogenase in presence of ethanol; how it was run: as §4
[11] = In vivo inhibition of ethanol metabolism following 1 mMol/Kg i.p.
CC(C)CC(N)=O [12] = experiment: (§5) Michaelis-Menten's constant was determined against horse liver alcohol dehydrogenase in presence of ethanol; conditions: Equus caballus; how it was run: as §2
[O-][S+]1CCCC1 [13] = as §5; conditions: Equus caballus; how it was run: as §2
CC(C)CC(N)=O [14] = experiment: (§6) Michaelis-Menten's constant was determined against horse liver alcohol dehydrogenase in presence of acetaldehyde; conditions: Equus caballus; how it was run: as §1
[O-][S+]1CCCC1 [15] = as §6; conditions: Equus caballus; how it was run: as §1

Sequence of Alcohol dehydrogenase (Equus caballus) (from UniProt P00327+P00328) (P00328 whole entry, looked up): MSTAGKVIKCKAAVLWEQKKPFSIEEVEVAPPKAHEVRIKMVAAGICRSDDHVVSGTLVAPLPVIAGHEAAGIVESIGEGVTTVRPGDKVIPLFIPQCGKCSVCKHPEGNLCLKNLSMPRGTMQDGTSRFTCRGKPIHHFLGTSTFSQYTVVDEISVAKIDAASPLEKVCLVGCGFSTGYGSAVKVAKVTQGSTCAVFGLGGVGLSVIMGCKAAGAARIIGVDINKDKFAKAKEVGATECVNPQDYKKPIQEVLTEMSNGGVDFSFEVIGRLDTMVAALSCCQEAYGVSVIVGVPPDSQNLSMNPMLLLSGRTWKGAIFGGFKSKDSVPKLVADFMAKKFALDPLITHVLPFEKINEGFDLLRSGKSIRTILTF
Sequence of Alcohol dehydrogenase (Equus caballus) (from UniProt P00327+P00328) (P00327 whole entry, looked up): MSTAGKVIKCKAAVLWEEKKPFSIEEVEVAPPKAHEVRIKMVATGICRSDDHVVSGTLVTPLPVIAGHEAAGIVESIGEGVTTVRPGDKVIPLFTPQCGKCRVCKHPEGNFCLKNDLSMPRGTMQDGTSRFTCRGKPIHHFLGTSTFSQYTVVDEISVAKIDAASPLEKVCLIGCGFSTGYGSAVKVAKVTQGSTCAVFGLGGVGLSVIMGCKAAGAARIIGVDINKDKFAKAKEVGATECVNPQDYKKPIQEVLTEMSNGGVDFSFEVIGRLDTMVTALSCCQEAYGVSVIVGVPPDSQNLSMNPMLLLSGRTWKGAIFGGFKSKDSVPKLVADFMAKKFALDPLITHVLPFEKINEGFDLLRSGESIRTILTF

Molecule | Ki (Alcohol dehydrogenase) | inhibition in vivo at 1000 µmol/kg [1] | also measured
C=C[S+]([O-])c1ccccc1 (stereo unspecified) | 500 µM |  | 
[O-][S+]1CCC1 | 150 µM | 25% | 
CCCCCCCCCCCCCC[S+](C)[O-] (stereo unspecified) | 10 µM | 15% | 
NNC(N)=S [THIOSEMICARBAZIDE] | 1900 µM |  | 
CCCCCCCCC(N)=O [NONANOAMIDE] |  | 15% | 
CC(C)C(=O)NN | 2900 µM |  | 
CC(C)C[S+](C)[O-] (stereo unspecified) | 340 µM | 14% | 
CC[S+]([O-])c1ccccc1 (stereo unspecified) | 12500 µM |  | 
NC(=O)CCCO | 6800 µM | 5% | 
CC(C)CC(N)=O [ISOVALERAMIDE] | 20 µM | 78% | Kii [2]: 460 µM; Kii [3]: 20 µM; Kis [4]: 11 µM; Km [5]: 1500 µM/kg; Kii [6]: 20 µM; Kii [7]: 180 µM/kg; Kis [8]: 160 µM
O=C1CC[S+]([O-])CC1 | 9700 µM |  | 
[O-][S+]1CCCCC1 | 480 µM | 21% | 
NC(=O)C(F)(F)C(F)(F)C(F)(F)F [HEPTAFLUOROBUTYRAMIDE] | 2000 µM |  | 
CC[S+]([O-])CC | 1100 µM |  | 
NC(=O)C1CC1 [CYCLOPROPANECARBOXYLIC ACID AMIDE] | 790 µM | 29% | 
[O-][S+]1CCNCC1 | 120000 µM |  | 
NC(=O)CCCl | 5300 µM | 15% | 
C[S+]([O-])c1ccccc1 (stereo unspecified) [METHYLPHENYLSULFOXIDE] | 200 µM | 19% | 

Molecule | Ki (Alcohol dehydrogenase) | inhibition in vivo at 1000 µmol/kg [1] | also measured
NC(=O)CCCCO | 4400 µM | 9% | 
[O-][S+]1CCOCC1 | 10600 µM |  | 
CCCCCC[S+](C)[O-] (stereo unspecified) | 47 µM | 67% | 
CC(C)(Br)C(N)=O |  | 5% | 
[O-][S+]1CCCC1 | 19 µM |  | Kii [2]: 71 µM; Kii [3]: 19 µM; Kis [4]: 11 µM; Km [5]: 2000 µM/kg; Kii [6]: 200 µM; Kii [7]: 340 µM/kg; Km [9]: 350 µM; Kis [8]: 130 µM; Kis [10]: 230 µM; inhibition [11]: 63%
NC(=O)CCO | 8500 µM | 15% | 
COCC(N)=O [METHOXYACETAMIDE] | 600 µM | 18% | 
O=C1CCCCN1 | 13000 µM |  | 
NC(=O)CSCC(N)=O | 36000 µM | 7% | 
NC(=O)CCCCCO | 1500 µM | 24% | 
CC(C)CC[S+](C)[O-] (stereo unspecified) | 430 µM | 19% | 
CC[S+](C)[O-] (stereo unspecified) | 500 µM | 16% | 
Alcohol dehydrogenase (Equus caballus) (from UniProt P00327+P00328) |  |  | Km (CC(C)CC(N)=O [12]): 900 µM; Km ([O-][S+]1CCCC1 [13]): 620 µM; Km (CC(C)CC(N)=O [14]): 150 µM; Km ([O-][S+]1CCCC1 [15]): 230 µM
CC(C)C(N)=O [ISOBUTYRAMIDE] | 220 µM | 36% | 
CC(C)(C)CC(N)=O | 150 µM | 71% | 
C[S+]([O-])Cc1ccccc1 (stereo unspecified) | 5000 µM | 13% | 
NC(N)=S [THIOUREA] | 42000 µM |  | 
NC(=O)C(O)CCO (stereo unspecified) | 5800 µM |  | 
